Source: article PMC8273112 (ACS Infectious Diseases, 2021)
Structures can show the parent of a compound that is named as a salt. Where two headings read alike, the source gives them in different places.

Tests used:
P. falciparum = settings: cited from earlier work
Leishmania donovani = settings: read-out: in vitro IC50 Leishmania donovani; cited from earlier work
[1] = system: Plasmodium falciparum strain Dd2; experiment: SYBR Green growth inhibition assay, P. falciparum Dd2; type: cell-based; settings: read-out: IC50 Dd2
[2] = system: Plasmodium falciparum strain D6; experiment: SYBR Green growth inhibition assay, P. falciparum D6; type: cell-based; settings: read-out: IC50 D6
[3] = system: P. falciparum strain Tm90–C2B; experiment: SYBR Green growth inhibition assay, P. falciparum Tm90-C2B; type: cell-based, Plasmodium falciparum; settings: read-out: IC50 Tm90–C2B
In short: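 Human erythrocytes (≤28 days old), 2% hematocrit, asynchronous culture at 0.2% initial parasitemia, in RPMI-1640 with HEPES, hypoxanthine, glucose, glutamine and Albumax II. 2-fold serial dilution starting at 20 μM, quadruplicate. Incubated 72 h at 37 °C under 5% O2/5% CO2/90% N2. SYBR Green I dye-detergent added for at least 1 h in the dark; fluorescence read at 497/520 nm, normalized to untreated wells, plotted against log concentration.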

Plasmodium yoelii [4] = experiment: Modified 4-day Peters test, murine malaria; type: in vivo, Plasmodium yoelii in mice; settings: for P. yoelii ED50 / P. yoelii ED90: oral gavage days 1–4, parasitemia day 5, mice; for P. yoelii NRD (nonrecrudescence dose, cure dose): oral gavage up to 25 mg/kg/day, no parasites at day 30
[5] = system: P. falciparum A6 (SB1-A6); experiment: SYBR Green growth inhibition assay, P. falciparum A6; type: cell-based, Plasmodium falciparum; settings: 72 h, read-out: IC50 A6
In short: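 Asynchronous parasites grown in human erythrocytes in RPMI-1640 with HEPES, hypoxanthine and Albumax II under 5% O2/5% CO2/90% N2 at 37 °C. Test compound in 2-fold serial dilution from 20 μM, run in quadruplicate, at 2% hematocrit and 0.2% starting parasitemia for 72 h. SYBR Green I lysis dye added for ≥1 h in the dark. Fluorescence read at 497/520 nm, normalized to untreated wells and plotted against log concentration.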

HepG2 cytotoxicity assay = type: cell-based, human; settings: human, HepG2 cells
HepG2 cells = experiment: HepG2 cytotoxicity assay; type: cell-based, human; settings: read-out: IC50 cytotoxicity, 24 h drug, 24 h recovery
Plasmodium yoelii [6] = settings: at any dose level; no reference given; cited from earlier work
[7] = cited from earlier work
P. berghei = settings: cited from earlier work
Babesia microti = settings: oral; cited from earlier work
Toxoplasma gondii = settings: cited from earlier work
[8] = Murine microsomal stability; type: in vitro ADME
[9] = Plasmodium falciparum, DD2, 72 h
[10] = Plasmodium falciparum, D6, 72 h
[11] = Plasmodium falciparum, TM90, 72 h
[12] = multidrug-resistant P. falciparum strain Dd2, 72 h
[13] = P. falciparum pan-sensitive strain D6, 72 h, average of two to four determinations
[14] = multidrug-resistant clinical isolate also resistant to atovaquone, 72 h
[15] = in-house derived mutant line resistant to respiratory antagonists

| Compound | IC50 [1, 9] [µM] | IC50 [2, 10] [µM] | IC50 [3, 11] [µM] | IC50 ([5]; Plasmodium falciparum) [µM] | IC50 at 24 h (HepG2 cytotoxicity assay) [µM] | IC50 [1, 12] [µM] | IC50 [2, 13] [µM] | IC50 [3, 14] [µM] | IC50 [5, 15] [µM] | IC50 (HepG2 cells) [µM] | also measured |
| --- | --- | --- | --- | --- | --- | --- | --- | --- | --- | --- | --- |
| Cl.Cl.Cl.N=C(N)c1cccc(/C=N/N=C(\N)N/N=C/c2cccc(C(=N)N)c2)c1 [CGP 40215A] |  |  |  |  |  |  |  |  |  |  | IC50 value against P. falciparum in vitro (P. falciparum): low micromolar; IC50 (Leishmania donovani): 18 µM |
| Cl.N#Cc1ccc(C=NNC(=N)NN=Cc2ccc(C#N)cc2)cc1 [Compound 22, 2,2′-Bis[(4-cyanophenyl)methylene]carbonimidic Dihydrazide Hydrochloride] | 0.166 | 0.058 | 0.312 | 0.076 | > 200 |  |  |  |  |  | P. yoelii ED50 (Plasmodium yoelii [4]): 2.7 mg/kg/day; P. yoelii ED90 (Plasmodium yoelii [4]): 7.7 mg/kg/day; P. yoelii NRD (nonrecrudescence dose, cure dose) (Plasmodium yoelii [4]): >25 mg/kg/day |
| N=C(NN=Cc1ccc([N+](=O)[O-])cc1)NN=Cc1ccc([N+](=O)[O-])cc1 [Compound 27, 2,2′-Bis[(4-nitrophenyl)methylene]carbonimidic Dihydrazide Hydrochloride] | 0.198 | 0.096 | 0.247 | 0.085 | > 200 |  |  |  |  |  |  |
| N=C(NN=Cc1ccc(C(=O)O)cc1)NN=Cc1ccc(C(=O)O)cc1 [Compound 29, 2,2′-Bis[(phenyl-4-carbonate)methylene]carbonimidic Dihydrazide Hydrochloride] |  |  |  |  |  | > 5 | > 5 | > 5 | > 5 | > 200 |  |
| N=C(NN=Cc1ccc(S(N)(=O)=O)cc1)NN=Cc1ccc(S(N)(=O)=O)cc1 [Compound 31, 2,2′-Bis[(4-sulphonamidophenyl)methylene]carbonimidic Dihydrazide Hydrochloride] |  |  |  |  |  | > 5 | > 5 | > 5 | > 5 | > 200 |  |
| N=C(NN=Cc1cccc(-n2cnnn2)c1)NN=Cc1cccc(-n2cnnn2)c1 [Compound 34, 2,2′-Bis[(3-tetrazole-1-phenyl)methylene]carbonimidic Dihydrazide Hydrochloride] |  |  |  |  |  | > 5 | 1.65 | > 5 | 4.79 | 107 |  |
| N=C(NN=Cc1ccc(-n2cnnn2)cc1)NN=Cc1ccc(-n2cnnn2)cc1 [Compound 35, 2,2′-Bis[(4-tetrazole-1-phenyl)methylene]carbonimidic Dihydrazide Hydrochloride] |  |  |  |  |  | > 5 | 0.838 | > 5 | > 5 | > 200 |  |
| N=C(NN=Cc1ccc2c(c1)OC(F)(F)O2)NN=Cc1ccc2c(c1)OC(F)(F)O2 [Compound 36, 2,2′-Bis{[4-(2,2-difluoro-2,3-dioxazolo)]phenyl}methylene]carbonimidic Dihydrazide Hydrochloride] |  |  |  |  |  | 0.8 | 0.25 | 0.905 | 0.235 | > 200 |  |
| O=C1C(O)=C([C@H]2CC[C@H](c3ccc(Cl)cc3)CC2)C(=O)c2ccccc21 [atovaquone, reference compound] | < 0.001 | < 0.001 | > 5 | > 5 | 72 |  |  |  |  |  |  |
| CCN(CC)CCCC(C)Nc1ccnc2cc(Cl)ccc12 (centres unmarked) [chloroquine, reference compound] | 0.07 |  | 0.297 | 0.016 | 181 |  |  |  |  |  | cure in P. yoelii model (Plasmodium yoelii [6]): not curative |
| Cl.N=C(NN=Cc1ccc(Cl)cc1)NN=Cc1ccc(Cl)cc1 [robenidine, 1,3-Bis(p-chlorobenzylideneamino)guanidine hydrochloride, reference compound] | 0.814 | 0.324 | 1.32 | 0.41 | 30 |  |  |  |  |  | absorption [7]: poorly absorbed; activity in vivo against P. berghei (P. berghei): moderate activity; murine in vivo nonrecrudescence dose Babesia microti (Babesia microti): 100 mg/kg/day; P. yoelii ED50 (Plasmodium yoelii [4]): 1.6 mg/kg/day; P. yoelii ED90 (Plasmodium yoelii [4]): 4.9 mg/kg/day; P. yoelii NRD (nonrecrudescence dose, cure dose) (Plasmodium yoelii [4]): >25 mg/kg/day; in vitro IC50 Toxoplasma gondii (Toxoplasma gondii): 0.03 µg/mL; murine microsomal stability, t1/2 ([8]; 1 μM, 0.5 mg/mL protein, 37 °C, 1 h, NADPH): 2.6442 h; CLint scaled at 1 μM ([8]; mouse, pooled murine liver microsomes, pH 7.4): 34.4 mL/min/kg; half-life at 1 μM ([8]; mouse, pooled murine liver microsomes, pH 7.4, murine microsomal stability, t1/2, 1 μM, 0.5 mg/mL protein, 37 °C, 1 h, NADPH): > 2.5 h |
